The target in assay [1] is T1, Angiotensin-converting enzyme (Rattus norvegicus) (UniProt P47820).
T1 sequence (whole entry): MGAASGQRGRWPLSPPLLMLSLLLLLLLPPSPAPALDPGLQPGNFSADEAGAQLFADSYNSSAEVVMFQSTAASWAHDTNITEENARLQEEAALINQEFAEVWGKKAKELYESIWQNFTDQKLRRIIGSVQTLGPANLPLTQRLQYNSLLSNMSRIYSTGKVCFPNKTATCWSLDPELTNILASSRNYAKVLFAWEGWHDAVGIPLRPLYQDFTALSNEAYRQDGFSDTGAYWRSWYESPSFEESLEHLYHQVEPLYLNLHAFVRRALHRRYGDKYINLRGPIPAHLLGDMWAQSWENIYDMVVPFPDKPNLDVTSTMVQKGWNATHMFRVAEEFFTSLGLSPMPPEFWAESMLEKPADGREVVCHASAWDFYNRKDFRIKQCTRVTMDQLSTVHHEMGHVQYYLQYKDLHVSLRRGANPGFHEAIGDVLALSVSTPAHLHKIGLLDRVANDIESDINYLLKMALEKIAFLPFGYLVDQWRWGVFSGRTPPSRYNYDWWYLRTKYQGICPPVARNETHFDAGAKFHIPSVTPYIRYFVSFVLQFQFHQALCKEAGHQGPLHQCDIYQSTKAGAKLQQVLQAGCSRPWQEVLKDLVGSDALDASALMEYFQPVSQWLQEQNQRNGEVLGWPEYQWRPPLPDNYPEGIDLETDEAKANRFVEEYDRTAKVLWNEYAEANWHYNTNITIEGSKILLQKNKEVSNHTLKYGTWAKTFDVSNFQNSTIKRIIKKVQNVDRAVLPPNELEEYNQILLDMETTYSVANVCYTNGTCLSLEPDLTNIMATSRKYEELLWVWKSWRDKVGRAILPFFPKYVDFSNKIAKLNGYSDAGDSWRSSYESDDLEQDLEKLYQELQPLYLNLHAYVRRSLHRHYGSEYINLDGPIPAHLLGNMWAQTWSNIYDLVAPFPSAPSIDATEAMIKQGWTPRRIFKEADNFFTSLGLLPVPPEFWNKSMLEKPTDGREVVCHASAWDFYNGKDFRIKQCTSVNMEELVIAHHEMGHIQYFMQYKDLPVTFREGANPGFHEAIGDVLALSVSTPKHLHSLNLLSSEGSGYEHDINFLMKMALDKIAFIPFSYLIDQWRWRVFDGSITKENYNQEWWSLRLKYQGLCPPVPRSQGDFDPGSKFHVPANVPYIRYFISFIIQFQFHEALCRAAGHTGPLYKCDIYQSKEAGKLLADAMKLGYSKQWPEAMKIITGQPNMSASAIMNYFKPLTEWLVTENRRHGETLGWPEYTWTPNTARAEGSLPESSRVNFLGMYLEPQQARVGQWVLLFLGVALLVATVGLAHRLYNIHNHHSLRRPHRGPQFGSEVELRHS
Nature of the assay: (§1) Change in mean arterial blood pressure (MABP) after 20 mg/kg (po) dosage in Aorta-Coated renal hypertensive rat at 0.5 h. It counts as functional, organism-based. Details: dose 20 mg/kg. Put shortly:
(§2)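 Oral gavage to conscious, unrestrained rats made hypertensive by complete aortic ligation between the renal artery origins; only rats with MABP ≥150 mmHg on days 4–6 after coarctation used. Vehicle: ethanol, polyethylene glycol, Tween-80, diluted with saline. Direct arterial pressure via indwelling carotid cannula implanted 24 h earlier; change vs vehicle controls, means ± standard error, unpaired Student's t test.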

Assay [2] addresses T1, Angiotensin-converting enzyme (Rattus norvegicus). Put plainly: Change in mean arterial blood pressure (MABP) after 20 mg/kg (po) dosage in Aorta-Coated renal hypertensive rat at 2.0 h. In kind it is functional, organism-based. Further details: dose 20 mg/kg. In short, it runs like this: as §2
The test system of the next assay is Rattus norvegicus. The assay is described as §1. In kind it is functional. In short, it runs like this:
as §2

Structures are written as SMILES.

Take `CC(=O)S[C@H](C(=O)c1ccccc1)[C@@H](C)C(=O)N1CCC[C@H]1C(=O)O`: the Delta MABP in assay [1] is -23 mmHg; in assay [2] it was -23.2 mmHg.

Take `CC(=O)S[C@@H](C(=O)c1ccc(Br)cc1)[C@@H](C)C(=O)N1CCC[C@H]1C(=O)O`: the Delta MABP in assay [1] was -27.1 mmHg; in assay [2], -31.3 mmHg.

Take `CC(=O)SC(C(=O)c1ccc(Cl)cc1)C(C)C(=O)N1CCCC1C(=O)O` (stereo not given): the results for the Delta MABP in assay [1] and in assay [2] were -24 mmHg and -30.5 mmHg, respectively.

In the case of `O=C(SC(CC(=O)N1CCCC1C(=O)O)C(=O)c1ccc(Br)cc1)c1ccccc1` (stereo not given), the Delta MABP was -10 mmHg in assay [1] and -14.3 mmHg in assay [2].

For the compound `O=C(SC(CC(=O)N1CCCC1C(=O)O)C(=O)c1cccc(F)c1)c1ccccc1` (stereo not given), the Delta MABP in assay [1] was -41 mmHg; in assay [2], 3.75 mmHg.

With `CC(=O)SC(CC(=O)N1CCCC1C(=O)O)C(=O)c1ccc2ccccc2c1` (stereo not given), the results for the Delta MABP in assay [1] and in assay [2] were -17.3 mmHg and -6.67 mmHg, respectively.

With `CC(=O)SC(CC(=O)N1CCCC1C(=O)O)C(=O)c1ccc(C(C)(C)C)cc1` (stereo not given), the results for the Delta MABP in assay [1] and in assay [2] were -30 mmHg and -19.2 mmHg, respectively.

As to `CC(=O)S[C@@H](C(=O)c1ccccc1)[C@@H](C)C(=O)N1CCC[C@H]1C(=O)O`, the Delta MABP in assay [1] was -22.4 mmHg; in assay [2], -17.1 mmHg.

Regarding `C[C@H](CS)C(=O)N1CCC[C@H]1C(=O)O`, the Delta MABP in assay [1] is -27.7 mmHg; in assay [2], -21.7 mmHg.

Take `CC(=O)SC(CC(=O)N1CCCC1C(=O)O)C(=O)c1ccc(F)cc1` (stereo not given): the Delta MABP in assay [1] is -15.8 mmHg; in assay [2] it was -14.7 mmHg.

For `COc1ccc(C(=O)C(CC(=O)N2CCCC2C(=O)O)SC(C)=O)cc1F` (stereo not given), the Delta MABP in assay [1] was -12.7 mmHg; in assay [2], -11 mmHg.

On to `O=C(SC(CC(=O)N1CCCC1C(=O)O)C(=O)c1ccc(F)cc1)c1ccccc1` (stereo not given), for which the Delta MABP is -12 mmHg in assay [1] and -6.5 mmHg in assay [2].

On to `CC(=O)S[C@H](C(=O)c1ccc(Br)cc1)[C@@H](C)C(=O)N1CCC[C@H]1C(=O)O`, for which the Delta MABP was -23.5 mmHg in assay [1] and -26.7 mmHg in assay [2].

`O=C(c1ccc(Br)cc1)C(S)CC(=O)N1CCCC1C(=O)O` (stereo not given): the Delta MABP in assay [1] was -8.8 mmHg; in assay [2], -12 mmHg.

`CC(=O)SC(CC(=O)N1CCCC1C(=O)O)C(=O)c1ccc2c(c1)CCC2` (stereo not given): the Delta MABP is -18.5 mmHg in assay [1] and -30 mmHg in assay [2].

On to `CC(=O)S[C@H](C(=O)c1cccc(F)c1)[C@@H](C)C(=O)N1CCC[C@H]1C(=O)O`, for which the Delta MABP in assay [1] is -24.8 mmHg; in assay [2] it was -28 mmHg.

Turning to `CC(=O)S[C@@H](C(=O)c1cccc(F)c1)[C@@H](C)C(=O)N1CCC[C@H]1C(=O)O`, the Delta MABP in assay [1] was -17.5 mmHg.

For the compound `CC(=O)SC(CC(=O)N1CCCC1C(=O)O)C(=O)c1cccc(C(F)(F)F)c1` (stereo not given), the Delta MABP in assay [1] was -17.5 mmHg; in assay [2], -0.83 mmHg.

`CC(=O)SC(CC(=O)N1CCCC1C(=O)O)C(=O)c1ccc(Br)cc1` (stereo not given): the Delta MABP was -18.3 mmHg in assay [1] and -10.4 mmHg in assay [2].

Consider `CC(=O)SC(CC(=O)N1CCCC1C(=O)O)C(=O)c1cccc(F)c1` (stereo not given), for which the Delta MABP in assay [1] was -17 mmHg; in assay [2], -5.43 mmHg.

Turning to `O=C(SC(CC(=O)N1CCCC1C(=O)O)C(=O)c1ccccc1)c1ccccc1` (stereo not given), the Delta MABP in assay [1] was -1 mmHg; in assay [2], -22.7 mmHg.

Consider `CC(=O)SC(CC(=O)N1CCCC1C(=O)O)C(=O)c1ccc(Cl)cc1` (stereo not given), for which the Delta MABP is -11.7 mmHg in assay [2] and -17.33 mmHg in the assay on Rattus norvegicus.

For `CC(=O)SC(CC(=O)N1CCCC1C(=O)O)C(=O)c1ccccc1` (stereo not given), the results for the Delta MABP (in assay [2]; in the assay with Rattus norvegicus) were -5.25 mmHg and -19.2 mmHg, respectively.

For the origin of these results see ChEMBL document CHEMBL1122345, “Antihypertensive agents: angiotensin converting enzyme inhibitors. 1-[3-(Acylthio)-3-aroylpropionyl]-L-prolines” (J Med Chem, 1983).
